# Legend:
# [1] = Solubility of the compound in pH 7.4 phosphate buffer saline after 1 hr by chemiluminescence nitrogen detection method; type: physicochemical; conditions: phosphate buffered saline
# Summary of the method: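 Kinetic solubility: 10 mM DMSO stock diluted 1:20 into 10 mM phosphate-buffered saline pH 7.4, equilibrated 1 h at RT, filtered, and filtrate quantified by calibrated flow-injection chemiluminescent nitrogen detection.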
# [2] = target: Calcium/calmodulin-dependent protein kinase kinase 2 (Homo sapiens, UniProt Q96RR4); assay: Inhibition of full-length human GST-tagged CAMKK2 using 5FAM-AKPKGNKDYHLQTCCGSLAYRRR-amide as substrate preincubated for 30 mins followed by substrate addition measured after 120 mins by fluorescence polarization assay
# [3] = target: T1, Inhibitor of nuclear factor kappa-B kinase subunit alpha (Homo sapiens, UniProt O15111); assay: Inhibition of IKK1 (unknown origin)
# T1 sequence (O15111 whole entry): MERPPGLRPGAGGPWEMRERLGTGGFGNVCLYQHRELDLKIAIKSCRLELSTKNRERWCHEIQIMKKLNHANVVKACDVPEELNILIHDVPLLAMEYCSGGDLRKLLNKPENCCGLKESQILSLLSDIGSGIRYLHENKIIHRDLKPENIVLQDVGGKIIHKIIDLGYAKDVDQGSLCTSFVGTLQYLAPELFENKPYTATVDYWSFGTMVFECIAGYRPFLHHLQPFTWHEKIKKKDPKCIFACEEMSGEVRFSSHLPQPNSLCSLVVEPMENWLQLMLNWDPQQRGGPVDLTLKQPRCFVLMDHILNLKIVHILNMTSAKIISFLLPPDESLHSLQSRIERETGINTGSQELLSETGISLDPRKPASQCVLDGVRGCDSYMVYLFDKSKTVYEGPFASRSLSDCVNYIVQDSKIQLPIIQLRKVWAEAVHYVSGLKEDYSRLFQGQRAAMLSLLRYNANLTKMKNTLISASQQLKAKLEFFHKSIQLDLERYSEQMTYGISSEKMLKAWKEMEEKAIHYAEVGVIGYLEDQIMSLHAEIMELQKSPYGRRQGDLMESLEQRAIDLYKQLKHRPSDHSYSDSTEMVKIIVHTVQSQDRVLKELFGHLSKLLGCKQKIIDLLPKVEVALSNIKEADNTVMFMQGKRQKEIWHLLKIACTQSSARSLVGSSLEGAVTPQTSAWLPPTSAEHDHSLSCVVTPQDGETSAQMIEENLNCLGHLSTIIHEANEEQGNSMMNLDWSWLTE
# [4] = target: Calcium/calmodulin-dependent protein kinase kinase 2 (Mus musculus, UniProt Q8C078); assay: Inhibition of CAMKK2 in mouse N39 cells assessed as decrease in AMPKalpha phosphorylation at T172 preincubated for 80 mins followed by […] addition by ELISA; type: cell-based
# Summary of the method: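 Mouse N39 cells seeded ~1000 cells/well, cultured overnight at 37°C, 5% CO2, then exposed to compound in DMSO for 80 min before ionomycin stimulation ([…] as added). Cells were lysed in extraction buffer for 30 min on ice, then diluted into ice-cold lysis buffer containing protease and phosphatase inhibitors for MSD read-out.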
# Insulin receptor = Insulin receptor (Homo sapiens, UniProt P06213); assay: Inhibition of INSR (unknown origin); conditions: read-out: pIC50 (converted)
# [5] = target: Mitogen-activated protein kinase 8 (Homo sapiens, UniProt P45983); assay: Inhibition of JNK1 (unknown origin)
# [6] = target: Glycogen synthase kinase-3 beta (Homo sapiens, UniProt P49841); assay: Inhibition of GSK3beta (unknown origin)
# [7] = target: Phosphatidylinositol 4,5-bisphosphate 3-kinase catalytic subunit gamma isoform (Homo sapiens, UniProt P48736); assay: Inhibition of PI3Kgamma (unknown origin)
# Chain of Phosphatidylinositol 4,5-bisphosphate 3-kinase catalytic subunit gamma isoform (P48736 whole entry, canonical isoform): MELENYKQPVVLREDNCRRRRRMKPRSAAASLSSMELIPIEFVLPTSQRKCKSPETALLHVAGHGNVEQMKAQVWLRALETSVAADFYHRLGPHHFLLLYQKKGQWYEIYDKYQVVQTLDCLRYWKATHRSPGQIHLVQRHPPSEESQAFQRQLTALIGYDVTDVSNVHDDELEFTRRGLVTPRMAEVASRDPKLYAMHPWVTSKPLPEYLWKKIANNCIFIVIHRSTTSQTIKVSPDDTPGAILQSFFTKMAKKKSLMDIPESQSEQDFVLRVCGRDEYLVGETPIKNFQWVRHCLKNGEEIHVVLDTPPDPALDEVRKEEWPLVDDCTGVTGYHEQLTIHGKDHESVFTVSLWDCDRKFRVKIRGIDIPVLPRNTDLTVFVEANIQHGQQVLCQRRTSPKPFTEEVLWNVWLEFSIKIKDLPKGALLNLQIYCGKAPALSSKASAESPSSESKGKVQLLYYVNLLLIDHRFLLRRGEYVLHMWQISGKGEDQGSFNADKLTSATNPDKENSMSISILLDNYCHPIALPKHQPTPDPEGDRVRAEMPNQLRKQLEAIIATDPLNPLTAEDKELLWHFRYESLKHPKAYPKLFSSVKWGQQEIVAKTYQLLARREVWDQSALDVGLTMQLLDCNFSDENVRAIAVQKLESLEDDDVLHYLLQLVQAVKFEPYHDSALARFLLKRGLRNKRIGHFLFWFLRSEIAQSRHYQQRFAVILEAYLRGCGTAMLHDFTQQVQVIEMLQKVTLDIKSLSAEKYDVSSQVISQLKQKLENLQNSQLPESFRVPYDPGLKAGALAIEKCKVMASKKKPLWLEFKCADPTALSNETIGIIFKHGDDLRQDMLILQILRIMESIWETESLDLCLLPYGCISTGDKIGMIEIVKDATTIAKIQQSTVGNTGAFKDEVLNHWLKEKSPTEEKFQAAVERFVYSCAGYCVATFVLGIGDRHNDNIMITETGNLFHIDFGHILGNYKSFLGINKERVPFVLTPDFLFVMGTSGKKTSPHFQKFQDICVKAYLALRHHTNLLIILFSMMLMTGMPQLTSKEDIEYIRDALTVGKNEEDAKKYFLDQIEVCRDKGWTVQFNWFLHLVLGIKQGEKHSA
# Chain of Insulin receptor (P06213 28-758 limits assumed): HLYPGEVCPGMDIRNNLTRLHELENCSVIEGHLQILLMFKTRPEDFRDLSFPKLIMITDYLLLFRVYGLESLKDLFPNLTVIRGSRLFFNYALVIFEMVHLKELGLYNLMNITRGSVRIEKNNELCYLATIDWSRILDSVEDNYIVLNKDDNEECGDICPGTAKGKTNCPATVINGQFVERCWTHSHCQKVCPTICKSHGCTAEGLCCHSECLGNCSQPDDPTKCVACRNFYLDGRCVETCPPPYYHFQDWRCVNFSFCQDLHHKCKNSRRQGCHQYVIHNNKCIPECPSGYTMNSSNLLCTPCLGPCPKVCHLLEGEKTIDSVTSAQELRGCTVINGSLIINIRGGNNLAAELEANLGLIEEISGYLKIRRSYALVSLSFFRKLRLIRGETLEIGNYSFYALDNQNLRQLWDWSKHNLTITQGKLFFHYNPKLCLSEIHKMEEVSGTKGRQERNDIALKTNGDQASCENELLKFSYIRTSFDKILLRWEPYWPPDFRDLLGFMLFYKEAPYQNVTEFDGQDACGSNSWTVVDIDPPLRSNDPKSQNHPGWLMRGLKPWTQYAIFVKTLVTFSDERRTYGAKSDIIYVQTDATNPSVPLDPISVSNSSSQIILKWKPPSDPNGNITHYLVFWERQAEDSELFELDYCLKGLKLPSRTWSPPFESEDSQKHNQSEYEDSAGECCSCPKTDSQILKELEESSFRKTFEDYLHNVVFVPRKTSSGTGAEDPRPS
# Chain of Insulin receptor (P06213 763-1382 limits assumed): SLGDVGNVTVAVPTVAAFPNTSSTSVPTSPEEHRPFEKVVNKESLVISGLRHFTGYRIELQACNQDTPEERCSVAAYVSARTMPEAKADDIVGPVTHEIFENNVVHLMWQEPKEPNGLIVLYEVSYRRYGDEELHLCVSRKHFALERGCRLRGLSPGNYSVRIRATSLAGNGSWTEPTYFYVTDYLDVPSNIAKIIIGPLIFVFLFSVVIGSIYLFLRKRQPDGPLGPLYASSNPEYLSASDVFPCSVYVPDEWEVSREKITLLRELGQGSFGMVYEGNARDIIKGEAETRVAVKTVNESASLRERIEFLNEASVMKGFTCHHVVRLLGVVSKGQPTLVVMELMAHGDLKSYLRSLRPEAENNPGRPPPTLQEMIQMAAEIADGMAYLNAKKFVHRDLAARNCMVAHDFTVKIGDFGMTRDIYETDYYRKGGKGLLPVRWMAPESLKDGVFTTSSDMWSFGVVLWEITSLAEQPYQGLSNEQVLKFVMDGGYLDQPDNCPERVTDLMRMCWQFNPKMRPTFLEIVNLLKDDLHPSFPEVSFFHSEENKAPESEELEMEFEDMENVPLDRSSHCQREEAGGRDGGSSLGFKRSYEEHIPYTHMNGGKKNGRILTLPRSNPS
# Chain of Mitogen-activated protein kinase 8 (P45983 whole entry): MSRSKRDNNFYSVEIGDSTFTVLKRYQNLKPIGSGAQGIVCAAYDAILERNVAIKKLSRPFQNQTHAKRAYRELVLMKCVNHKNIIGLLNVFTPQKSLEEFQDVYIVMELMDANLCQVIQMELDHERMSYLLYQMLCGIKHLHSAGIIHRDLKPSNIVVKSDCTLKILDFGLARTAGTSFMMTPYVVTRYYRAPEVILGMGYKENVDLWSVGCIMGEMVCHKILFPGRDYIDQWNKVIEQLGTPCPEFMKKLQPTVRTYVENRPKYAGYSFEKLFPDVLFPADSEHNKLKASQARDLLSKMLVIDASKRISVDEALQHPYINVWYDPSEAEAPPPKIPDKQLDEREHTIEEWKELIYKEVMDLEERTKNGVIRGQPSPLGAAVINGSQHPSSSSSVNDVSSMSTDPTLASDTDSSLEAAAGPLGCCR
# Chain of Calcium/calmodulin-dependent protein kinase kinase 2 (Homo sapiens, UniProt Q96RR4) (Q96RR4 whole entry): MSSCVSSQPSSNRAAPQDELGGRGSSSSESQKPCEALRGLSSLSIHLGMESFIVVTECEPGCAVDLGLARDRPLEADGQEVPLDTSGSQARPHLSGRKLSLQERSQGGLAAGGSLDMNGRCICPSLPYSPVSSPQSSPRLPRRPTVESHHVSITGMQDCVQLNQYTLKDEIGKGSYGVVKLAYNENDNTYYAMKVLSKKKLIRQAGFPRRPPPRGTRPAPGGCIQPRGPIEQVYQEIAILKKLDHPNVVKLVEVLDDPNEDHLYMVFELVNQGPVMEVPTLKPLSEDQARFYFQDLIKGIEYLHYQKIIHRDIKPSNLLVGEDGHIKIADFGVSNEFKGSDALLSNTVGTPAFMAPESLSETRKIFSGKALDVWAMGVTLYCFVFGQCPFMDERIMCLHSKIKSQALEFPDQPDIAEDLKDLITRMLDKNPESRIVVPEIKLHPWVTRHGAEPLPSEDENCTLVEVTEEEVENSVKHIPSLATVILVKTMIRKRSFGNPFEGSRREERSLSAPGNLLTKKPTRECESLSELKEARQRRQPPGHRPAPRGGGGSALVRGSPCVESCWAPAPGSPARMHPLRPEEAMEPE
# Chain of Glycogen synthase kinase-3 beta (P49841 whole entry, canonical isoform): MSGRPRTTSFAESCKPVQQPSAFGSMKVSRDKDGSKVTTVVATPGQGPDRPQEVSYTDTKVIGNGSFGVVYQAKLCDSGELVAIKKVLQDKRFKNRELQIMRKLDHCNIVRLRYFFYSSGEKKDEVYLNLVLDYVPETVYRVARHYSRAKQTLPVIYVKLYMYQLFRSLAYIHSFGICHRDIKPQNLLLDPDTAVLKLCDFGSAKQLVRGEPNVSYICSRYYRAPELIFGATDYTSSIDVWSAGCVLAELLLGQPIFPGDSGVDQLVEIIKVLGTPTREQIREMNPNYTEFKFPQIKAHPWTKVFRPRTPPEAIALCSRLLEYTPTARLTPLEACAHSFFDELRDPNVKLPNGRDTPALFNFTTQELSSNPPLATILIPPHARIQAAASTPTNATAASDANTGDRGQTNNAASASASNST
# Chain of Calcium/calmodulin-dependent protein kinase kinase 2 (Mus musculus, UniProt Q8C078) (Q8C078 whole entry): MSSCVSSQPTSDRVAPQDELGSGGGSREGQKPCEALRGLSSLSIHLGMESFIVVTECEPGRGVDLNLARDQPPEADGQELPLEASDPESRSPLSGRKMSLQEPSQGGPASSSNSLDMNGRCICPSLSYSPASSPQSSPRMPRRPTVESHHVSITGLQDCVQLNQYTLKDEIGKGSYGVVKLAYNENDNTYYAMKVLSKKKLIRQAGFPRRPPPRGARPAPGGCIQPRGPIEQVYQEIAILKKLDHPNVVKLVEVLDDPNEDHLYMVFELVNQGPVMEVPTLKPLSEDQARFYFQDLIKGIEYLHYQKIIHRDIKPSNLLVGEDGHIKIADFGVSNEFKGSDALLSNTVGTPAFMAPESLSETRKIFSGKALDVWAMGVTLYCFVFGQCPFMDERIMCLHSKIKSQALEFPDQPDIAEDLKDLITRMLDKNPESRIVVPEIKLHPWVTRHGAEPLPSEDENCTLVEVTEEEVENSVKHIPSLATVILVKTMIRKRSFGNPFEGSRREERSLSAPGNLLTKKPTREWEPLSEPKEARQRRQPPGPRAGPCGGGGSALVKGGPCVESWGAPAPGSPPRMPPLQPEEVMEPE
solubility at 1 h [1] [µM],IC50 [2] [nM],IC50 [3] [nM],IC50 [4] [nM],IC50 (Insulin receptor) [nM],IC50 [5] [nM],IC50 [6] [nM],IC50 [7] [nM],Compound
> 115,,,,,,,,CS(=O)(=O)c1cccc(-c2cnc3[nH]cc(-c4ccc(C(N)=O)cc4)c3c2)c1
157,3.16 to 25.1,79.4,158,316,79.4,,,CN(C)Cc1ccc(-c2cc3c(-c4ccc(C(N)=O)cc4)ccnc3[nH]2)cc1
9,,,,,,,,NC(=O)c1ccc(-c2c[nH]c3ncc(-c4ccccc4Oc4ccccc4)cc23)cc1
> 367,2,,1000,,3160,15800,1580,COc1ccccc1Nc1nccc(-c2ccc(C(=O)O)c(C(C)C)c2)n1
333,5.01 to 25.1,,,,,,,CC(C)Cc1cc(-c2c[nH]c3ncc(-c4ccccc4)cc23)ccc1C(=O)O
1,,,> 10000,,,,,COc1ccccc1-c1cnc2[nH]cc(-c3ccc(C(N)=O)c(C4CCCC4)c3)c2c1
13,3.16 to 12.6,158,3160,1260,200,,,CS(=O)(=O)Nc1cccc(-c2cc3c(-c4ccc(C(N)=O)cc4)ccnc3[nH]2)c1
11,1.58,126,158,1260,200,,,Cc1cc(OCCN2CCOCC2)ccc1-c1cc2c(-c3ccc(C(N)=O)cc3)ccnc2[nH]1
24,,,,,,,,O=C(O)c1ccc(-c2c[nH]c3ncc(-c4ccccc4Oc4ccccc4)cc23)cc1
82,200,,,,,,,O=C(O)c1ccc(-c2c[nH]c3ncc(-c4ccccc4)cc23)cc1
177,,,,,,,,CS(=O)(=O)c1cccc(-c2cnc3[nH]cc(-c4ccc(C(=O)O)cc4)c3c2)c1
178,20,,,,,,,CCc1cc(-c2c[nH]c3ncc(-c4ccccc4)cc23)ccc1C(=O)O
97,1 to 7.94,,398,,3160,7940,6310,COc1ccccc1Nc1ncc(F)c(-c2ccc(C(=O)O)c(C(C)C)c2)n1
7,1260 to 10000,,,,,,,N#Cc1ccc2c(-c3ccc(C(N)=O)c(C4CCCC4)c3)c[nH]c2n1
155,,,6310,,,,,N#Cc1ccc2c(-c3ccc(C(=O)O)c(C4CCCC4)c3)c[nH]c2n1
2,,,> 10000,,,,,NC(=O)c1ccc(-c2c[nH]c3ncc(-c4ccccc4OC(F)(F)F)cc23)cc1C1CCCC1
18,1.58 to 12.6,100,200,1260,316,,,Cc1c(CN2CCOCC2)cccc1-c1cc2c(-c3ccc(C(N)=O)cc3)ccnc2[nH]1
1,1.58 to 20,158,200,> 10000,631,,,Cc1ccc(CN2CCOCC2)cc1-c1cc2c(-c3ccc(C(N)=O)c(C(C)C)c3)ccnc2[nH]1
> 172,,,6310,,,,,CC(C)c1cc(-c2c[nH]c3nc(C#N)ccc23)ccc1C(=O)O
4,31.6 to 501,,3980,,> 10000,> 25100,> 10000,Cc1ccc(-c2ccccc2)cc1Nc1nccc(-c2ccc(C(N)=O)cc2)n1
5,158 to 1580,,> 10000,,> 10000,20000,6310,COc1ccccc1Nc1ncc(Cl)c(-c2ccc(C(N)=O)c(C(C)C)c2)n1
> 205,1260 to 10000,,,,,,,NC(=O)c1ccc2c(-c3ccc(C(=O)O)c(C4CCCC4)c3)c[nH]c2n1
> 439,,,1260,,,,,CC(C)c1cc(-c2c[nH]c3ncc(-c4ccccc4)cc23)ccc1C(=O)O
2,1.58 to 15.8,3160,31.6,> 10000,6310,,,Cc1ccc(CN2CCOCC2)cc1-c1cc2c(-c3ccc(C(N)=O)cc3)ccnc2[nH]1
